Converted amounts (≈) assume the structure as drawn.
Legend:
Neutrophil [1] = assay: Anti-inflammatory activity in human neutrophils assessed as inhibition of fMLP/CB-induced superoxide anion generation by measuring superoxide dismutase SOD-inhibitable ferricytochrome c reduction at 10 ug/ml incubated for 5 mins before fMLP/CB stimulation for 3 mins by spectrophotometry; assay type: functional
Procedure, shortened: (§1)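 Same neutrophil preparation. Cells at 6 × 10^5/mL with 0.5 mg/mL ferricytochrome c and 1 mM Ca2+ were equilibrated 2 min at 37 °C and given compound or 0.1% DMSO for 5 min. Cytochalasin B (1 μg/mL) was added, then 100 nM fMLP. A550 was monitored continuously with stirring. Superoxide was calculated from the difference with versus without SOD (100 U/mL) using ε = 21.1/mM/10 mm. IC50 values are mean ± SD, n = 3.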

Neutrophil [2] = assay: Anti-inflammatory activity in human neutrophils assessed as inhibition of fMLP/CB-induced elastase release pre-incubated for 5 mins before fMLP/CB stimulation using MeO-Suc-Ala-Ala-Pro-Val-pnitroanilide as substrate; assay type: functional, cell-based
Procedure, shortened: (§2)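 Neutrophils were isolated by dextran sedimentation, Ficoll Hypaque centrifugation and hypotonic lysis of erythrocytes, then held in Ca2+-free HBSS pH 7.4 at 4 °C. Cells at 6 × 10^5/mL with 100 μM substrate were equilibrated 2 min at 37 °C and given compound or 0.1% DMSO vehicle for 5 min. They were activated with 100 nM fMLP plus 0.5 μg/mL cytochalasin B, and A405 was monitored continuously. Release is expressed as percent of the drug-free activated control. Mean ± SD.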

Neutrophil [3] = assay: Anti-inflammatory activity in human neutrophils assessed as inhibition of fMLP/CB-induced superoxide anion generation by measuring superoxide dismutase SOD-inhibitable ferricytochrome c reduction incubated for 5 mins before fMLP/CB stimulation for 3 mins by spectrophotometry; assay type: functional, cell-based; procedure, shortened: as §1
Neutrophil [4] = assay: Anti-inflammatory activity in human neutrophils assessed as inhibition of fMLP/CB-induced elastase release at 10 ug/ml pre-incubated for 5 mins before fMLP/CB stimulation using MeO-Suc-Ala-Ala-Pro-Val-pnitroanilide as substrate; assay type: functional; procedure, shortened: as §2

| IC50 (Neutrophil [2]) | IC50 (Neutrophil [3]) | SMILES | inhibition at 10 µg/mL (Neutrophil [1]) | inhibition (Neutrophil [3]) | inhibition at 10 µg/mL (Neutrophil [4]) | inhibition (Neutrophil [2]) |
| --- | --- | --- | --- | --- | --- | --- |
| > 10 µg/mL | 1.4 µg/mL (≈ 2.24 µM) | C[C@@H]1O[C@@H](OC[C@H]2O[C@@H](OCCc3ccc(O)c(O)c3)[C@H](O)[C@@H](O)[C@@H]2OC(=O)/C=C/c2ccc(O)c(O)c2)[C@H](O)[C@H](O)[C@H]1O [FORSYTHIASIDE] | > 50% | Dose-dependent effect | – | – |
| > 10 µg/mL | > 10 µg/mL | O=C(Cc1ccc(O)cc1)OC[C@H]1CC[C@@H]2C(C(=O)O)=CO[C@@H](O[C@@H]3O[C@H](CO)[C@@H](O)[C@H](O)[C@H]3O)[C@H]12 | – | – | – | – |
| > 10 µg/mL | 5.6 µg/mL (≈ 21.2 µM) | COc1ccc([C@H]2OC[C@@H]3C(=O)OC[C@@H]32)cc1OC | > 50% | Dose-dependent effect | – | – |
| > 10 µg/mL | 1.3 µg/mL (≈ 3.63 µM) | COc1cc([C@H]2OC[C@H]3[C@@H]2CO[C@@H]3c2ccc(O)c(OC)c2)ccc1O | > 50% | Dose-dependent effect | – | – |
| > 10 µg/mL | > 10 µg/mL | COC1CC[C@@](C)([C@H]2CC[C@]3(C)[C@@H]2CC[C@@H]2[C@@]4(C)CCC(OC(C)=O)C(C)(C)[C@@H]4CC[C@]23C)O1 (stereo partly drawn) | – | – | – | – |
| > 10 µg/mL | > 10 µg/mL | CC1=C(CC/C(C)=C/C(=O)O)[C@@]2(C)CCC[C@@](C)(CO)[C@@H]2CC1=O | – | – | – | – |
| > 10 µg/mL | > 10 µg/mL | C=C1CC[C@H]2[C@@](C)(COC=O)CCC[C@]2(C)[C@H]1CC/C(C)=C\C(=O)O | – | – | – | – |
| 7.3 µg/mL (≈ 20.4 µM) | 4.3 µg/mL (≈ 12 µM) | COc1cc(C[C@H]2COC(=O)[C@@H]2Cc2ccc(O)c(OC)c2)ccc1O [MATAIRESINOL] | > 50% | Dose-dependent effect | > 50% | Dose-dependent effect |
| > 10 µg/mL | > 10 µg/mL | CC(=O)O[C@H]1CC[C@]2(C)[C@H]3CC=C4[C@@H]5CC(C)(C)CC[C@]5(C(=O)O)CC[C@@]4(C)[C@]3(C)CC[C@H]2C1(C)C [ACETYL OLEANOLIC ACID] | – | – | – | – |
| > 10 µg/mL | > 10 µg/mL | C=C1CC[C@H]2[C@](C)(CO)CCC[C@]2(C)[C@H]1CC/C(C)=C/C(=O)O | – | – | – | – |
| > 10 µg/mL | > 10 µg/mL | C=C1CC[C@H]2C(C)(C)C(=O)CC[C@]2(C)[C@H]1CC/C(C)=C/C(=O)O | – | – | – | – |
| 0.9 µg/mL (≈ 1.94 µM) | 1.5 µg/mL (≈ 3.23 µM) | CNC(=O)c1cc(Oc2ccc(NC(=O)Nc3ccc(Cl)c(C(F)(F)F)c3)cc2)ccn1 [SORAFENIB] | – | – | – | – |
| > 10 µg/mL | > 10 µg/mL | CC(=O)O[C@H]1CC[C@]2(C)[C@H]3CCC4[C@@H]([C@]5(C)CC[C@@H](O)C(C)(C)O5)CC[C@@]4(C)[C@]3(C)CC[C@H]2C1(C)C (stereo partly drawn) | – | – | – | – |
| > 10 µg/mL | 3.4 µg/mL (≈ 9.49 µM) | COc1cc([C@H]2OC[C@H]3[C@@H]2CO[C@H]3c2ccc(O)c(OC)c2)ccc1O [PINORESINOL] | > 50% | Dose-dependent effect | – | – |
| > 10 µg/mL | > 10 µg/mL | C=C1CC[C@@H]2[C@](C)(CCC[C@@]2(C)C(=O)O)[C@H]1CC/C(C)=C\C(=O)O | – | – | – | – |
| > 10 µg/mL | 6.4 µg/mL (≈ 17.2 µM) | COc1cc([C@H]2OC[C@H]3[C@@H]2CO[C@H]3c2ccc(OC)c(OC)c2)ccc1O [PHILLYGENIN] | > 50% | Dose-dependent effect | – | – |
| 0.8 µg/mL (≈ 1.75 µM) | 0.6 µg/mL (≈ 1.31 µM) | C[C@H]1[C@H](C)CC[C@]2(C(=O)O)CC[C@]3(C)C(=CC[C@@H]4[C@@]5(C)CC[C@H](O)C(C)(C)[C@@H]5CC[C@]43C)[C@H]12 [URSOLIC ACID] | > 50% | Dose-dependent effect | > 50% | Dose-dependent effect |
| > 10 µg/mL | > 10 µg/mL | C/C(=C\C(=O)O)CC[C@@]1(C)[C@H](C)CC[C@]2(C)C(C(=O)O)=CCC[C@H]12 | – | – | – | – |
| > 10 µg/mL | 7.4 µg/mL (≈ 23.1 µM) | C=C1CCC2[C@@](C)(CO)CCC[C@]2(C)[C@H]1CC/C(C)=C/C(=O)O (stereo partly drawn) | > 50% | Dose-dependent effect | – | – |
| > 10 µg/mL | > 10 µg/mL | O=C1C=CC2(O)CC(=O)OC2C1 (stereo not drawn) | – | – | – | – |
| > 10 µg/mL | 2.5 µg/mL (≈ 7.8 µM) | C=C1CC[C@H]2[C@@](C)(CO)CCC[C@]2(C)[C@H]1CC/C(C)=C\C(=O)O | > 50% | – | – | – |
| > 10 µg/mL | > 10 µg/mL | COC(C)(C)/C=C/C[C@](C)(O)[C@H]1CC[C@]2(C)C1CC[C@@H]1[C@@]3(C)CC[C@H](OC(C)=O)C(C)(C)[C@@H]3CC[C@]12C (stereo partly drawn) | – | – | – | – |
| > 10 µg/mL | 8.3 µg/mL (≈ 24.7 µM) | C/C(=C\C(=O)O)CC[C@H]1C(CO)=CC[C@H]2[C@@](C)(CO)CCC[C@]12C | > 50% | – | – | – |

| SMILES | IC50 (Neutrophil [2]) | IC50 (Neutrophil [3]) | inhibition at 10 µg/mL (Neutrophil [1]) | inhibition (Neutrophil [3]) | inhibition at 10 µg/mL (Neutrophil [4]) | inhibition (Neutrophil [2]) |
| --- | --- | --- | --- | --- | --- | --- |
| C=C(C)[C@@H]1CC[C@]2(C(=O)O)CC[C@]3(C)C(CCC4[C@@]5(C)C[C@@H](O)[C@H](O)C(C)(C)C5CC[C@]43C)C12 (stereo partly drawn) | 1.9 µg/mL (≈ 4.02 µM) | 0.8 µg/mL (≈ 1.69 µM) | > 50% | Dose-dependent effect | > 50% | Dose-dependent effect |
| CC(=O)OC1CC[C@]2(C)[C@H]3CC[C@@H]4[C@@H]([C@]5(C)CCC(=O)O5)CC[C@@]4(C)[C@]3(C)CC[C@H]2C1(C)C (stereo partly drawn) | > 10 µg/mL | > 10 µg/mL | – | – | – | – |
| CC(=O)O[C@H]1CC[C@]2(C)[C@H]3CCC4[C@@H]([C@@](C)(O)CCC=C(C)C)CC[C@@]4(C)[C@]3(C)CC[C@H]2C1(C)C (stereo partly drawn) | > 10 µg/mL | > 10 µg/mL | – | – | – | – |
